For 33 compounds, MIC results are on record in ChEMBL document CHEMBL1138270, “Antimycobacterial activities of novel 1-(cyclopropyl/tert-butyl/4-fluorophenyl)-1,4-dihydro- 6-nitro-4-oxo-7-(substituted secondary amino)-1,8-naphthyridine-3-carboxylic acid” (J Med Chem, 2007).

SMILES strings stand for the structures. ≈ marks a conversion by molar mass, not a printed value.

In this assay the test system is Mycobacterium tuberculosis. In words: Antimycobacterial activity against multi-drug-resistant Mycobacterium tuberculosis by agar dilution method. It counts as functional. In a few lines: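 MIC was determined by agar dilution, in duplicate.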
Background: In agar dilution the substance is mixed into plates at graded concentrations.
What is called MIC is the lowest concentration found to suppress growth. The low end stands for greater potency, the high end for weaker potency. `CC1(C)COCN1c1nc2c(cc1[N+](=O)[O-])c(=O)c(C(=O)O)cn2C(C)(C)C`: it took 0.1 µM (≈ 0.039 µg/mL) to inhibit growth (MIC).
Then `O=C(O)c1cn(-c2ccc(F)cc2)c2nc(N3CCN(C(c4ccccc4)c4ccc(Cl)cc4)CC3)c([N+](=O)[O-])cc2c1=O` (stereo not drawn), with 0.31 µM (≈ 0.19 µg/mL); and `O=C(O)c1cn(-c2ccc(F)cc2)c2nc(N3CCC(O)(c4ccc(Cl)cc4)CC3)c([N+](=O)[O-])cc2c1=O`, with 0.72 µM (≈ 0.388 µg/mL).
`CC(C)(C)n1cc(C(=O)O)c(=O)c2cc([N+](=O)[O-])c(N3CCC(N4CCCCC4)CC3)nc21` returned a minimum inhibitory concentration (MIC) of 1.7 µM (≈ 0.778 µg/mL).
Then `O=C(O)c1cn(C2CC2)c2nc(N3CCC(n4c(=O)[nH]c5cc(Cl)ccc54)CC3)c([N+](=O)[O-])cc2c1=O`, with 0.74 µM (≈ 0.388 µg/mL).
As to `CC(C)(C)n1cc(C(=O)O)c(=O)c2cc([N+](=O)[O-])c(N3CCC(n4c(=O)[nH]c5cc(Cl)ccc54)CC3)nc21`, 2.88 µM (≈ 1.56 µg/mL) was the least that counted as inhibitory (MIC). Against the preceding compound, the MIC is about 3.9-fold higher.
Then `CCN(CC)C(=O)C1CCCN(c2nc3c(cc2[N+](=O)[O-])c(=O)c(C(=O)O)cn3-c2ccc(F)cc2)C1` (stereo not drawn), with 1.52 µM (≈ 0.777 µg/mL).
Regarding `CC(C)(C)n1cc(C(=O)O)c(=O)c2cc([N+](=O)[O-])c(N3CCN(Cc4ccc5c(c4)OCO5)CC3)nc21`, the MIC amounted to 3.06 µM (≈ 1.56 µg/mL).
With `CC(C)(C)n1cc(C(=O)O)c(=O)c2cc([N+](=O)[O-])c(N3CCC4(CC3)OCCO4)nc21`, inhibition of growth (MIC) required 0.44 µM (≈ 0.19 µg/mL).
`CC(C)(C)NC(=O)C1c2ccccc2CCN1c1nc2c(cc1[N+](=O)[O-])c(=O)c(C(=O)O)cn2C1CC1` (stereo not drawn) had an MIC of 6.19 µM (≈ 3.13 µg/mL). This MIC is about 14-fold higher than that of the compound before.
`O=C(O)c1cn(-c2ccc(F)cc2)c2nc(N3CCSCC3)c([N+](=O)[O-])cc2c1=O`: the MIC was 0.91 µM (≈ 0.392 µg/mL).
Compound `CC(C)(C)n1cc(C(=O)O)c(=O)c2cc([N+](=O)[O-])c(N3CCSCC3)nc21` yielded an MIC of 0.48 µM (≈ 0.188 µg/mL).
As for `CN1CCN(c2nc3c(cc2[N+](=O)[O-])c(=O)c(C(=O)O)cn3-c2ccc(F)cc2)CC1c1ccccc1` (stereo not drawn), the figure is 0.18 µM (≈ 0.0906 µg/mL).
As for `CN1CCN(c2nc3c(cc2[N+](=O)[O-])c(=O)c(C(=O)O)cn3C(C)(C)C)CC1c1ccccc1` (stereo not drawn), the figure is 0.84 µM (≈ 0.391 µg/mL); as for `O=C(O)c1cn(C2CC2)c2nc(N3CCN(C(=O)C4COc5ccccc5O4)CC3)c([N+](=O)[O-])cc2c1=O` (stereo not drawn), 1.49 µM (≈ 0.777 µg/mL); as for `CC1CN(c2nc3c(cc2[N+](=O)[O-])c(=O)c(C(=O)O)cn3C2CC2)CC(C)O1` (stereo not drawn), 4.02 µM (≈ 1.56 µg/mL).
As to `O=C(O)c1cn(-c2ccc(F)cc2)c2nc(N3CCC(N4CCCCC4)CC3)c([N+](=O)[O-])cc2c1=O`, the MIC worked out at 1.57 µM (≈ 0.778 µg/mL).
The compound `CC(C)(C)n1cc(C(=O)O)c(=O)c2cc([N+](=O)[O-])c(N3CCN(C(=O)C4COc5ccccc5O4)CC3)nc21` (stereo not drawn) displayed an MIC of 2.9 µM (≈ 1.56 µg/mL). This MIC lies about 1.8-fold higher than the previous one.
As for `O=C(O)c1cn(C2CC2)c2nc(N3CCN(C(=O)c4ccco4)CC3)c([N+](=O)[O-])cc2c1=O`, the figure is 3.44 µM (≈ 1.56 µg/mL); as for `CC(C)(C)NC(=O)C1c2ccccc2CCN1c1nc2c(cc1[N+](=O)[O-])c(=O)c(C(=O)O)cn2C(C)(C)C` (stereo not drawn), 1.49 µM (≈ 0.777 µg/mL).
As for `O=C(O)c1cn2c(n1)CN(c1nc3c(cc1[N+](=O)[O-])c(=O)c(C(=O)O)cn3C1CC1)CC2`, the MIC is 1.77 µM (≈ 0.779 µg/mL).
As for `CC(C)(C)n1cc(C(=O)O)c(=O)c2cc([N+](=O)[O-])c(N3CCN(C(=O)c4ccco4)CC3)nc21`, the figure is 3.32 µM (≈ 1.56 µg/mL).
The compound `O=C(O)c1cn(C2CC2)c2nc(N3CCN(Cc4ccc5c(c4)OCO5)CC3)c([N+](=O)[O-])cc2c1=O` returned an MIC of 1.58 µM (≈ 0.78 µg/mL). Against the preceding compound, the MIC is about 2.1-fold lower.
As for `CC(C)(C)n1cc(C(=O)O)c(=O)c2cc([N+](=O)[O-])c(N3CCn4cc(C(=O)O)nc4C3)nc21`, the figure is 0.42 µM (≈ 0.192 µg/mL).
`COc1ccc(CC2C3=C(CCCC3)CCN2c2nc3c(cc2[N+](=O)[O-])c(=O)c(C(=O)O)cn3C2CC2)cc1` (stereo not drawn) showed a minimal inhibitory concentration (MIC) of 0.74 µM (≈ 0.393 µg/mL). Compared with the last compound, the MIC is about 1.8-fold higher.
Then `CC1CN(c2nc3c(cc2[N+](=O)[O-])c(=O)c(C(=O)O)cn3-c2ccc(F)cc2)CC(C)O1` (stereo not drawn), with 0.43 µM (≈ 0.19 µg/mL); and `O=C(O)c1cn2c(n1)CN(c1nc3c(cc1[N+](=O)[O-])c(=O)c(C(=O)O)cn3-c1ccc(F)cc1)CC2`, with 0.38 µM (≈ 0.188 µg/mL).
Compound `O=C(O)c1cn(-c2ccc(F)cc2)c2nc(N3CCN(C(=O)c4ccco4)CC3)c([N+](=O)[O-])cc2c1=O` registered an MIC of 1.54 µM (≈ 0.781 µg/mL). This MIC lies about 4.1-fold higher than the previous one.
In the case of `O=C(O)c1cn(-c2ccc(F)cc2)c2nc(N3CCC(n4c(=O)[nH]c5cc(Cl)ccc54)CC3)c([N+](=O)[O-])cc2c1=O`, the MIC was determined as 0.62 µM (≈ 0.359 µg/mL). This MIC is about 2.5-fold lower than that of the compound before.
`CC(C)(C)NC(=O)C1c2ccccc2CCN1c1nc2c(cc1[N+](=O)[O-])c(=O)c(C(=O)O)cn2-c1ccc(F)cc1` (stereo not drawn): the lowest concentration to inhibit growth (MIC) was 1.39 µM (≈ 0.778 µg/mL).
As for `CC(C)(C)n1cc(C(=O)O)c(=O)c2cc([N+](=O)[O-])c(N3CCC(O)(c4ccc(Cl)cc4)CC3)nc21`, the figure is 1.56 µM (≈ 0.781 µg/mL); as for `COc1c(N2CCNC(C)C2)c(F)cc2c(=O)c(C(=O)O)cn(C3CC3)c12` (stereo not drawn) [GATIFLOXACIN], 8.34 µM (≈ 3.13 µg/mL); as for `NNC(=O)c1ccncc1` [ISONIAZID], 45.6 µM (≈ 6.25 µg/mL).
